# According to the M2OR odorant receptor database:
# Assays:
# OR51E1 (Homo sapiens) = biological target: T1, OR51E1 (Homo sapiens) (UniProt Q8TCB6); conditions: stereoisomer not certain
# T1 sequence (whole entry): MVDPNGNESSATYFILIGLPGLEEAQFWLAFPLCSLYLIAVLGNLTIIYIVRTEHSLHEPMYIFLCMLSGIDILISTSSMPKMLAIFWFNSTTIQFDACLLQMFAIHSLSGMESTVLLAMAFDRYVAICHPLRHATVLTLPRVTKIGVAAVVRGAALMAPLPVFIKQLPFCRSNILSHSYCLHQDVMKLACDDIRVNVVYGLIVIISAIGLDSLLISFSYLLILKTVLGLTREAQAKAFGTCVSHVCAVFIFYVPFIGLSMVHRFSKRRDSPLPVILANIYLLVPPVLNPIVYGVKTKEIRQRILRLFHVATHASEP
# How it was run: (§1)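 Each receptor–molecule pair is labelled responsive or non-responsive (inactive) according to whether the original authors judged the measured signal statistically different from baseline. The data were taken from the main text and supplementary material of published papers and checked for typos and inconsistencies. Assay methods differed by source, with transient luciferase assays in mammalian cell lines being common.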
# OR51E2 (Homo sapiens) = biological target: T2, OR51E2 (Homo sapiens) (UniProt Q9H255); conditions: stereoisomer not certain
# T2 sequence (whole entry): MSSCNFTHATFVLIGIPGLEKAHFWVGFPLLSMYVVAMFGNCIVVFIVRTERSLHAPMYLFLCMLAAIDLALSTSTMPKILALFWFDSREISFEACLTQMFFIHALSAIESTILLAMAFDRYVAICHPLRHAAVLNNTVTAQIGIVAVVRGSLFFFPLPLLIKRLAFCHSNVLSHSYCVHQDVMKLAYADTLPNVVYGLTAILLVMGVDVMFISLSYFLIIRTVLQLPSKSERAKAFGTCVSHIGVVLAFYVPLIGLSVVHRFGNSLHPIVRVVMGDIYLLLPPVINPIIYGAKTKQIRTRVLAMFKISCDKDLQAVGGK
# How it was run: as §1
# 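Further: active if original authors judged signal statistically different from baseline.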
Compound,odorant receptor agonist call (OR51E1 (Homo sapiens)),odorant receptor agonist call (OR51E2 (Homo sapiens))
c1ccccc1,inactive,inactive
CC(=O)OCC=C(C)C,inactive,inactive
C=C(C)C1CCC(C)C(=O)C1 (stereo not given),inactive,inactive
CC12CCC(CC1=O)C2(C)C (stereo not given),inactive,inactive
CC(C)=CCCC(C)=CCO,inactive,inactive
COc1cc(C(=O)O)ccc1O,inactive,inactive
O=C(c1ccccc1)c1ccccc1,inactive,inactive
CC(=O)OCc1ccccc1,inactive,inactive
CCCCCCCCC(=O)O,active,inactive
CCCC(C)=O,inactive,inactive
